Measurements reported in the M2OR odorant receptor database.

Tests used:
Conditions in all cases: stereoisomer not certain
UniProt Q8VGX8 = molecular target: T1, UniProt Q8VGX8
T1 sequence (whole entry): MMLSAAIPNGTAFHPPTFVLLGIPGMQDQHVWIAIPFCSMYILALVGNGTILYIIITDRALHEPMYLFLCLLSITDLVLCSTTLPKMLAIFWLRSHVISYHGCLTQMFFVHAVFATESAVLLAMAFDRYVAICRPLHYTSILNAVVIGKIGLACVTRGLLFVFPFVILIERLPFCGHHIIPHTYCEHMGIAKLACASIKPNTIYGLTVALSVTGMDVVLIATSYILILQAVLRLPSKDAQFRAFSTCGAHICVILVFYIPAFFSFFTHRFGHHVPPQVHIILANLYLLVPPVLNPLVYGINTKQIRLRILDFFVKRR
In short: (§1)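 Transient luciferase assays in mammalian cell lines were common, though methods varied by source. The values come from published papers and their supplementary material, with extra details from the original authors when needed. Responsive refers to a measured signal the original authors judged statistically different from baseline, and non-responsive (inactive) to the remainder.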

UniProt Q8VGY6 = molecular target: T2, UniProt Q8VGY6
T2 sequence (whole entry): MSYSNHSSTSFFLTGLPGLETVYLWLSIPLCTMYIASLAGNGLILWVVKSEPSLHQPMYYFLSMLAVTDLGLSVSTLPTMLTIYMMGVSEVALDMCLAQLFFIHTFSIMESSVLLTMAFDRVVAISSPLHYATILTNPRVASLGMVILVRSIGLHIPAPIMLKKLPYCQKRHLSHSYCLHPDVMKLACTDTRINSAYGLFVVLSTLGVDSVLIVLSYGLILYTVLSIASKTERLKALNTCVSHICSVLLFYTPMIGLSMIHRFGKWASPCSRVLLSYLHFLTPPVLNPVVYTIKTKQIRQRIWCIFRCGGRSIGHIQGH
In short: as §1

UniProt Q8VGZ2 = molecular target: T3, UniProt Q8VGZ2
T3 sequence (whole entry): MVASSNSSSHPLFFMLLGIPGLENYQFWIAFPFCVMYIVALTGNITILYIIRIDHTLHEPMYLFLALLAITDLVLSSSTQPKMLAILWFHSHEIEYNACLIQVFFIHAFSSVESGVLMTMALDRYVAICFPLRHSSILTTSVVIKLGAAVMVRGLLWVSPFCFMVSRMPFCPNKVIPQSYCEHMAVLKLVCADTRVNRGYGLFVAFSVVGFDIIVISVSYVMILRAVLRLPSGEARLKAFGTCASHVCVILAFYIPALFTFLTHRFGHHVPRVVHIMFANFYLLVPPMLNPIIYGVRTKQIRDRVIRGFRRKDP
In short: as §1

UniProt Q8VGZ7 = molecular target: T4, UniProt Q8VGZ7
T4 sequence (whole entry): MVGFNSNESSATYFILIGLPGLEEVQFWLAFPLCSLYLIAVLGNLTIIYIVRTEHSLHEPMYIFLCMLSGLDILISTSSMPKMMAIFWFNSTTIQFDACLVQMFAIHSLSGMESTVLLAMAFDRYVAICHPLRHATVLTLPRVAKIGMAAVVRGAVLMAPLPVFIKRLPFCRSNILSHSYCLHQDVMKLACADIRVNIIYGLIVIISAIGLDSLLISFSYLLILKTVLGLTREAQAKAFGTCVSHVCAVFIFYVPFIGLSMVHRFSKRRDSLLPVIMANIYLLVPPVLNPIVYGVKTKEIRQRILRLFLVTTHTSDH
In short: as §1

UniProt Q8VH10 = molecular target: T5, UniProt Q8VH10
T5 sequence (whole entry): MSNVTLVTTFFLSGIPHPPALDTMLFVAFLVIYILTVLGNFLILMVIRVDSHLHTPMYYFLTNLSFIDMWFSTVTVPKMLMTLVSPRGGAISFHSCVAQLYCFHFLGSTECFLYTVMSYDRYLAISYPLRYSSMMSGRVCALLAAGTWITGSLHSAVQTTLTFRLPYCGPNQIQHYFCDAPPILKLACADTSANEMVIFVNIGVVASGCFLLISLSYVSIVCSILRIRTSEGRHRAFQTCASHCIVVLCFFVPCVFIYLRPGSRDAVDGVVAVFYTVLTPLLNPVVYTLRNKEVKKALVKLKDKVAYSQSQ
In short: as §1

UniProt Q8VH16 = molecular target: T6, UniProt Q8VH16
T6 sequence (whole entry): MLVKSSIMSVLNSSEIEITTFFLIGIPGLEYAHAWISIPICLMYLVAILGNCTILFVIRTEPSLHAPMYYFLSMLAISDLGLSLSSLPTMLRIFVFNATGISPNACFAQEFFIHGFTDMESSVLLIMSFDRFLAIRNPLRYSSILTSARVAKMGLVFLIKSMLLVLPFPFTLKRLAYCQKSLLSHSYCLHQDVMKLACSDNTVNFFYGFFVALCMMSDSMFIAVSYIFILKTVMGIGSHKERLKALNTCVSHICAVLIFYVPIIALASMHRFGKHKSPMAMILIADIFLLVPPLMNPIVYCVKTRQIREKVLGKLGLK
In short: as §1

UniProt Q8VH20 = molecular target: T7, UniProt Q8VH20
T7 sequence (whole entry): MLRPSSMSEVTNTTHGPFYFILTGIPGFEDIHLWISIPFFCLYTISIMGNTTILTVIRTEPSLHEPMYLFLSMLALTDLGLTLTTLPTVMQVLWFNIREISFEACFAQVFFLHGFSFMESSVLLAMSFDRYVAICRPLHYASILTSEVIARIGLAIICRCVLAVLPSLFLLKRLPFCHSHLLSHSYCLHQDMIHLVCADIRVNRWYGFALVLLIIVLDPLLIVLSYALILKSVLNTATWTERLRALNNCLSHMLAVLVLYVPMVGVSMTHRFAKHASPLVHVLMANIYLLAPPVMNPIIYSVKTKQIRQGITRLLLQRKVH
In short: as §1

UniProt Q8VH21 = molecular target: T8, UniProt Q8VH21
T8 sequence (whole entry): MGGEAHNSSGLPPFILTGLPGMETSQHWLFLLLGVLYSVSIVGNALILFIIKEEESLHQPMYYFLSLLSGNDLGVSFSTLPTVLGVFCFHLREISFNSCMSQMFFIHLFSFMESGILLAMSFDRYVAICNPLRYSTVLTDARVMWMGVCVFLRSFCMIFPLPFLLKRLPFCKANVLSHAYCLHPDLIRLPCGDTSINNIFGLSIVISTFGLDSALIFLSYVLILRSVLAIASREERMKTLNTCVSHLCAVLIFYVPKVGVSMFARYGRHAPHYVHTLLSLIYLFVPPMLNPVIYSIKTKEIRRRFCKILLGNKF
In short: as §1

UniProt Q924H8 = molecular target: T9, UniProt Q924H8
T9 sequence (whole entry): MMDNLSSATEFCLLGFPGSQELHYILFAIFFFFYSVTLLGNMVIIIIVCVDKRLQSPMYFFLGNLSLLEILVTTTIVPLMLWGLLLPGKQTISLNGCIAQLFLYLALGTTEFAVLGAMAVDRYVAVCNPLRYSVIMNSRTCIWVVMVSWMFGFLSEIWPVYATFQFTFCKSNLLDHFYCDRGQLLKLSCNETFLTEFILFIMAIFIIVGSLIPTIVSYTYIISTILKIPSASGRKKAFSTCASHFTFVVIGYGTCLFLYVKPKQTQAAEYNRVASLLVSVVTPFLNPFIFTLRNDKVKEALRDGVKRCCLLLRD
In short: as §1

UniProt Q9EPN9 = molecular target: T10, UniProt Q9EPN9
T10 sequence (whole entry): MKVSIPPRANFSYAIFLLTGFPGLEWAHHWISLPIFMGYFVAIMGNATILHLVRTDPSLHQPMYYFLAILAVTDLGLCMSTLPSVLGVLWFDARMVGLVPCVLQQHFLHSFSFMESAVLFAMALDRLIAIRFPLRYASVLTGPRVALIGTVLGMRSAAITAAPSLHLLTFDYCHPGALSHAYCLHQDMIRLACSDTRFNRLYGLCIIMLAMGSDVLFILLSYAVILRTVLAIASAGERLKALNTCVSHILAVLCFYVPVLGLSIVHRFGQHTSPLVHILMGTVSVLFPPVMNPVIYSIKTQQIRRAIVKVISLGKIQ
In short: as §1

UniProt Q9R0K2 = molecular target: UniProt Q9R0K2
Chain of UniProt Q9R0K2 (Q9R0K2 as listed by the source): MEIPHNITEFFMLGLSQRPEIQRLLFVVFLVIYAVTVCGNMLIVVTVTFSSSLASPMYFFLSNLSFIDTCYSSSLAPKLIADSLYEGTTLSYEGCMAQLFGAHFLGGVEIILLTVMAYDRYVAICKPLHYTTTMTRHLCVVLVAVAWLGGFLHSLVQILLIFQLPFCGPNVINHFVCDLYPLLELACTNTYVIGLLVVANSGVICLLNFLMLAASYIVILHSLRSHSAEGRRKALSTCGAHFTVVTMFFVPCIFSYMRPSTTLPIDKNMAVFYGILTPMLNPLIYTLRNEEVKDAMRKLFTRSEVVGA
In short: as §1

UniProt Q9WU86 = molecular target: T11, UniProt Q9WU86
T11 sequence (whole entry): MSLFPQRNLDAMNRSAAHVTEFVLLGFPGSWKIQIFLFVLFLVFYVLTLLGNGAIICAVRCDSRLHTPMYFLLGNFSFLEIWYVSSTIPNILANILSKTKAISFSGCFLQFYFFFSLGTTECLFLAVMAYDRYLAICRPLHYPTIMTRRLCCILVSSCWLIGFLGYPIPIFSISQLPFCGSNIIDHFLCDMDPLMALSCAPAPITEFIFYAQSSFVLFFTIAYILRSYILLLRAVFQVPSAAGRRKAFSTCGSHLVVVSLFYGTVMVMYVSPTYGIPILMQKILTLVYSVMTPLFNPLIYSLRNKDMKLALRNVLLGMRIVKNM
In short: as §1

UniProt Q920P1 = molecular target: T12, UniProt Q920P1
T12 sequence (whole entry): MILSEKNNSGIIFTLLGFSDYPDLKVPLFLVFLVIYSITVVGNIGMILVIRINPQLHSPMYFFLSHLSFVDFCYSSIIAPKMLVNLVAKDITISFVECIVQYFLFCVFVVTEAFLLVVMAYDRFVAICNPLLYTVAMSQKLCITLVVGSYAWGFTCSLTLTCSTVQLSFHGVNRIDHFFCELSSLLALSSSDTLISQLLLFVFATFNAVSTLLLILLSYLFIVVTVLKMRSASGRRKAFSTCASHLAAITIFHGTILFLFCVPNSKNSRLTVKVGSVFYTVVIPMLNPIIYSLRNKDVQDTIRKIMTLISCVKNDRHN
In short: as §1

UniProt Q920P2 = molecular target: T13, UniProt Q920P2
T13 sequence (whole entry): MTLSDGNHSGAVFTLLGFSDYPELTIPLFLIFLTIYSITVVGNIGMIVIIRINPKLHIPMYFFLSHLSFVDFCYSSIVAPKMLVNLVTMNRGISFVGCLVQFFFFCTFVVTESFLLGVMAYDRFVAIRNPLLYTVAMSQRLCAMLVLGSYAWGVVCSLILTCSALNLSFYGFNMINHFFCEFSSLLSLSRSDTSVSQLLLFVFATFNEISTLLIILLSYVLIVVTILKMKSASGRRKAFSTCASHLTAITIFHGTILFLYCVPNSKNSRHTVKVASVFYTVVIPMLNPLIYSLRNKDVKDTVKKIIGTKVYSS
In short: as §1

Measured: odorant receptor agonist call

CCCCCC(=O)CC
not listed: UniProt Q920P1 | UniProt Q920P2
inactive: all other assays above

CC(C)=CCCC(C)=CCO
active: UniProt Q9R0K2
inactive: all other assays above
